≈ marks a conversion by molar mass, not a printed value.
Legend:
1-F12 = assay: icELISA with mAb 1-F12; format: binding, Balb/c mice; settings: for CR: CR%=IC50 6-GG/IC50 test compound x100%
Summary of the method: (§1)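 Ascites-derived mAbs (caprylic acid–ammonium sulfate purified) from female Balb/c mice immunized with hapten–BSA. Plates coated with hapten–OVA in carbonate buffer (0.5 mol L−1, pH 9.6), blocked with 5% skim milk, washed with PBST, and detected with goat anti-mouse IgG-HRP; reaction stopped with 2 mol L−1 H2SO4. Analyte stocks (1 mg/mL, 70% methanol) were diluted in 10% methanol-PBS. IC50 values were fitted, and cross-reactivity was calculated for capsaicinoids, gingerol derivatives and eight other compounds.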

1-D6 = assay: icELISA with mAb 1-D6; format: binding, Balb/c mice; settings: for CR: CR%=IC50 6-GG/IC50 test compound x100%
Summary of the method: as §1

1-G12 = assay: icELISA with mAb 1-G12; format: binding, Balb/c mice; settings: for CR: CR%=IC50 6-GG/IC50 test compound x100%
Summary of the method: as §1

5-3H1 = assay: icELISA with mAb 5-3H1; format: binding
5-D8 = assay: icELISA with mAb 5-D8; format: binding
3-LD3 = assay: icELISA with mAb 3-LD3; format: binding
2-LD2 = assay: icELISA with mAb 2-LD2; format: binding
6-AT6 = assay: icELISA with mAb 6-AT6; format: binding
4-AT4 = assay: icELISA with mAb 4-AT4; format: binding
[1] = mAb 1-D6, specific evaluation (Table 1, Fig. 3C)
[2] = mAb 1-F12, specific evaluation (Table 1, Fig. 3B)
[3] = mAb 1-G12, specific evaluation (Table 1, Fig. 3D)

## COc1cc(/C=C/C(=O)O)ccc1O [Ferulic acid]
1-F12; mAb 1-F12
  CR: <12.66%
1-D6; [1]
  IC50: 1.92736 µg/mL (≈ 9.93 µM)
1-D6; mAb 1-D6
  CR: 3.07%
1-G12; mAb 1-G12
  CR: <14.01%

## CCCCC[C@H](O)CC(=O)CCc1ccc(O)c(OC)c1 [Hapten 6-GG, 6-gingerol]
5-3H1; coating antigen Hapten 1-OVA
  IC50: 0.03897 µg/mL (≈ 0.132 µM)
5-3H1; coating antigen Hapten 2-OVA
  IC50: >4 µg/mL
5-3H1; coating antigen Hapten 3-OVA
  IC50: >4 µg/mL
5-3H1; coating antigen Hapten 4-OVA
  IC50: 1.06282 µg/mL (≈ 3.61 µM)
5-3H1; coating antigen Hapten 5-OVA
  IC50: 0.67041 µg/mL (≈ 2.28 µM)
5-D8; coating antigen Hapten 1-OVA
  IC50: 0.02328 µg/mL (≈ 0.0791 µM)
5-D8; coating antigen Hapten 2-OVA
  IC50: >4 µg/mL
5-D8; coating antigen Hapten 3-OVA
  IC50: >4 µg/mL
5-D8; coating antigen Hapten 4-OVA
  IC50: 1.03007 µg/mL (≈ 3.5 µM)
5-D8; coating antigen Hapten 5-OVA
  IC50: 1.03651 µg/mL (≈ 3.52 µM)
3-LD3; coating antigen Hapten 2-OVA
  IC50: 1.82165 µg/mL (≈ 6.19 µM)
3-LD3; coating antigen Hapten 3-OVA
  IC50: 2.18232 µg/mL (≈ 7.41 µM)
3-LD3; coating antigen Hapten 4-OVA
  IC50: 0.27108 µg/mL (≈ 0.921 µM)
2-LD2; coating antigen Hapten 1-OVA
  IC50: 0.02479 µg/mL (≈ 0.0842 µM)
2-LD2; coating antigen Hapten 2-OVA
  IC50: 1.43616 µg/mL (≈ 4.88 µM)
2-LD2; coating antigen Hapten 3-OVA
  IC50: 0.00178 µg/mL (≈ 0.00605 µM)
2-LD2; coating antigen Hapten 4-OVA
  IC50: 0.00101 µg/mL (≈ 0.00343 µM)
1-F12; coating antigen Hapten 1-OVA, mAb 1-F12
  IC50: 0.50623 µg/mL (≈ 1.72 µM)
1-F12; coating antigen Hapten 2-OVA, mAb 1-F12
  IC50: >4 µg/mL
1-F12; coating antigen Hapten 3-OVA, mAb 1-F12
  IC50: >4 µg/mL
1-F12; coating antigen Hapten 4-OVA, mAb 1-F12
  IC50: 0.40126 µg/mL (≈ 1.36 µM)
1-F12; coating antigen Hapten 5-OVA, mAb 1-F12 (optimal combination)
  IC50: 0.12283 µg/mL
1-F12; coating antigen Hapten 6-OVA, mAb 1-F12
  IC50: 0.63169 µg/mL (≈ 2.15 µM)
1-F12; [2]
  IC50: 0.50623 µg/mL (≈ 1.72 µM)
1-F12; mAb 1-F12
  CR: 100.00%
1-D6; coating antigen Hapten 1-OVA, mAb 1-D6
  IC50: 0.05917 µg/mL (≈ 0.201 µM)
1-D6; coating antigen Hapten 2-OVA, mAb 1-D6
  IC50: 1.14733 µg/mL (≈ 3.9 µM)
1-D6; coating antigen Hapten 3-OVA, mAb 1-D6
  IC50: 0.02778 µg/mL (≈ 0.0944 µM)
1-D6; coating antigen Hapten 4-OVA, mAb 1-D6
  IC50: 0.29753 µg/mL (≈ 1.01 µM)
1-D6; coating antigen Hapten 5-OVA, mAb 1-D6
  IC50: 0.13286 µg/mL (≈ 0.451 µM)
1-D6; coating antigen Hapten 6-OVA, mAb 1-D6
  IC50: 0.15056 µg/mL (≈ 0.511 µM)
1-D6; [1]
  IC50: 0.05917 µg/mL (≈ 0.201 µM)
1-D6; mAb 1-D6
  CR: 100.00%
1-G12; coating antigen Hapten 1-OVA, mAb 1-G12
  IC50: 0.56059 µg/mL (≈ 1.9 µM)
1-G12; coating antigen Hapten 2-OVA, mAb 1-G12
  IC50: >4 µg/mL
1-G12; coating antigen Hapten 3-OVA, mAb 1-G12
  IC50: >4 µg/mL
1-G12; coating antigen Hapten 4-OVA, mAb 1-G12
  IC50: 0.41084 µg/mL (≈ 1.4 µM)
1-G12; coating antigen Hapten 5-OVA, mAb 1-G12
  IC50: 0.19553 µg/mL (≈ 0.664 µM)
1-G12; coating antigen Hapten 6-OVA, mAb 1-G12
  IC50: 0.28444 µg/mL (≈ 0.966 µM)
1-G12; [3]
  IC50: 0.56059 µg/mL (≈ 1.9 µM)
1-G12; mAb 1-G12
  CR: 100.00%
6-AT6; coating antigen Hapten 1-OVA
  IC50: >4 µg/mL
6-AT6; coating antigen Hapten 2-OVA
  IC50: >4 µg/mL
6-AT6; coating antigen Hapten 3-OVA
  IC50: >4 µg/mL
6-AT6; coating antigen Hapten 4-OVA
  IC50: >4 µg/mL
6-AT6; coating antigen Hapten 5-OVA
  IC50: 0.42562 µg/mL (≈ 1.45 µM)
6-AT6; coating antigen Hapten 6-OVA
  IC50: >4 µg/mL
4-AT4; coating antigen Hapten 1-OVA
  IC50: 0.00493 µg/mL (≈ 0.0167 µM)
4-AT4; coating antigen Hapten 2-OVA
  IC50: >4 µg/mL
4-AT4; coating antigen Hapten 3-OVA
  IC50: >4 µg/mL
4-AT4; coating antigen Hapten 4-OVA
  IC50: >4 µg/mL
4-AT4; coating antigen Hapten 5-OVA
  IC50: 0.48165 µg/mL (≈ 1.64 µM)

## COc1ccc(/C=C/C(=O)O)cc1O [IsoFerulic acid]
1-F12; [2]
  IC50: >4 µg/mL
1-F12; mAb 1-F12
  CR: <12.66%
1-D6; [1]
  IC50: 2.12807 µg/mL (≈ 11 µM)
1-D6; mAb 1-D6
  CR: 2.78%
1-G12; [3]
  IC50: >4 µg/mL
1-G12; mAb 1-G12
  CR: <14.01%

## COc1cc(/C=C/C(=O)O)ccc1O [Trans-Ferulic acid]
1-F12; [2]
  IC50: >4 µg/mL
1-F12; mAb 1-F12
  CR: <12.66%
1-D6; [1]
  IC50: >4 µg/mL
1-D6; mAb 1-D6
  CR: <1.48%
1-G12; [3]
  IC50: >4 µg/mL
1-G12; mAb 1-G12
  CR: <14.01%

## COc1cc(C(=O)O)ccc1O [Vanillic acid]
1-F12; [2]
  IC50: >4 µg/mL
1-F12; mAb 1-F12
  CR: <12.66%
1-D6; [1]
  IC50: 1.7172 µg/mL (≈ 10.2 µM)
1-D6; mAb 1-D6
  CR: 3.45%
1-G12; [3]
  IC50: >4 µg/mL
1-G12; mAb 1-G12
  CR: <14.01%

## COc1cc(C=O)ccc1O [Vanillin]
1-F12; [2]
  IC50: >4 µg/mL
1-F12; mAb 1-F12
  CR: <12.66%
1-D6; [1]
  IC50: 1.98161 µg/mL (≈ 13 µM)
1-D6; mAb 1-D6
  CR: 2.99%
1-G12; [3]
  IC50: >4 µg/mL
1-G12; mAb 1-G12
  CR: <14.01%
